Data: ChEMBL document CHEMBL2331506, “Design, synthesis, antiviral and cytostatic evaluation of novel isoxazolidine nucleotide analogues with a carbamoyl linker” (Bioorg Med Chem, 2013)
Calls of active or inactive are those of the source. How the calls were made is not given here.

Legend:
[1] = Cytotoxicity against cat CRFK cells assessed as alteration of cell morphology up to 100 uM by microscopic analysis; type: cell-based, Felis catus
In short: (§1)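 Uninfected host-cell cultures were exposed to compound and examined by microscopy. Cytotoxicity was expressed as the minimum cytotoxic concentration (MCC) causing a microscopically detectable alteration of normal cell morphology.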

[2] = system: Vero; experiment: Cytotoxicity against african green monkey Vero cells assessed as alteration of cell morphology up to 100 uM by microscopic analysis; type: cell-based; conditions: chlorocebus sabaeus; in short: as §1
[3] = system: Human respirovirus 3; experiment: Antiviral activity against Parainfluenza virus 3 infected in african green monkey Vero cells assessed as reduction of virus-induced cytopathogenicity at 250 uM; type: functional, organism-based
In short: (§2)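 Confluent monolayers (HEL fibroblasts, Vero, or HeLa cells as listed) were infected with 100 CCID50 of virus in the presence of varying compound concentrations. Virus-induced cytopathicity or plaque formation was scored once cytopathicity was complete in untreated infected controls. EC50 was taken as the concentration reducing cytopathogenicity or plaque formation by 50%.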

[4] = system: Human immunodeficiency virus 1; experiment: Antiviral activity against Human immunodeficiency virus 1 3B infected in human CEM cells assessed as reduction of virus-induced giant cell formation at 250 uM after 4 to 5 days; type: functional, organism-based; conditions: CCRF-CEM
In short: (§3)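 CEM cells at 3 × 10^5 cells/mL were infected with HIV at 100 CCID50 per mL in the presence of compound dilutions. They were held 4–5 days at 37 °C in humidified CO2. Syncytium (giant cell) formation was scored microscopically, and EC50 was taken as the concentration inhibiting giant cell formation by 50%.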

[5] = system: MDCK; experiment: Cytotoxicity against dog MDCK cells assessed as alteration of cell morphology up to 100 uM by microscopic analysis; type: cell-based, Canis lupus familiaris; in short: as §1
[6] = system: Influenza B virus; experiment: Antiviral activity against Influenza B virus infected in dog MDCK cells assessed as reduction of virus-induced cytopathogenicity at 250 uM; type: functional, organism-based
In short: (§4)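 Confluent cell monolayers were infected with 100 CCID50 of virus while exposed to varying compound concentrations. Cytopathicity was scored once it was complete in untreated infected controls. EC50 was taken as the concentration that reduced virus-induced cytopathogenicity by 50%.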

[7] = system: Influenza A virus; experiment: Antiviral activity against Influenza A virus H1N1 infected in dog MDCK cells assessed as reduction of virus-induced cytopathogenicity at 250 uM; type: functional, organism-based; in short: as §4
[8] = system: Felid alphaherpesvirus 1; experiment: Antiviral activity against Feline herpes virus infected in cat CRFK cells assessed as reduction of virus-induced cytopathogenicity at 250 uM; type: functional, organism-based
[9] = system: Mammalian orthoreovirus 1; experiment: Antiviral activity against Reovirus 1 infected in african green monkey Vero cells assessed as reduction of virus-induced cytopathogenicity at 250 uM; type: functional, organism-based; in short: as §2
[10] = system: Respiratory syncytial virus; experiment: Antiviral activity against Respiratory syncytial virus long infected in human HeLa cells assessed as reduction of virus-induced cytopathogenicity at 250 uM; type: functional, organism-based; in short: as §2
[11] = system: Punta Toro virus; experiment: Antiviral activity against Punta Toro virus infected in african green monkey Vero cells assessed as reduction of virus-induced cytopathogenicity at 250 uM; type: functional, organism-based; in short: as §2
[12] = system: Vesicular stomatitis virus; experiment: Antiviral activity against Vesicular stomatitis virus infected in human HEL cells assessed as reduction of virus-induced cytopathogenicity at 250 uM; type: functional, organism-based; in short: as §4
[13] = system: Feline coronavirus; experiment: Antiviral activity against Feline coronavirus infected in cat CRFK cells assessed as reduction of virus-induced cytopathogenicity at 250 uM; type: functional, organism-based
[14] = system: Human alphaherpesvirus 1; experiment: Antiviral activity against Herpes simplex virus 1 KOS infected in human HEL cells assessed as reduction of virus-induced cytopathogenicity at 250 uM; type: functional, organism-based; in short: as §2
[15] = system: Influenza A virus; experiment: Antiviral activity against Influenza A virus H3N2 infected in dog MDCK cells assessed as reduction of virus-induced cytopathogenicity at 250 uM; type: functional, organism-based; in short: as §4
[16] = system: Human alphaherpesvirus 1; experiment: Antiviral activity against thymidine kinase-deficient, ACV-resistant Herpes simplex virus 1 KOS infected in human HEL cells assessed as reduction of virus-induced cytopathogenicity at 250 uM; type: functional, organism-based; in short: as §4
[17] = system: Vesicular stomatitis virus; experiment: Antiviral activity against Vesicular stomatitis virus infected in human HeLa cells assessed as reduction of virus-induced cytopathogenicity at 250 uM; type: functional, organism-based; in short: as §4
[18] = system: HEL; experiment: Cytotoxicity against human HEL cells assessed as alteration of cell morphology up to 100 uM by microscopic analysis; type: cell-based; in short: as §1
[19] = system: Human alphaherpesvirus 2; experiment: Antiviral activity against Herpes simplex virus 2 G infected in human HEL cells assessed as reduction of virus-induced cytopathogenicity at 250 uM; type: functional, organism-based; conditions: strain G; in short: as §2
[20] = system: Human immunodeficiency virus 2; experiment: Antiviral activity against Human immunodeficiency virus 2 ROD infected in human CEM cells assessed as reduction of virus-induced giant cell formation at 250 uM after 4 to 5 days; type: functional, organism-based; conditions: CCRF-CEM; in short: as §3
[21] = system: Coxsackievirus B4; experiment: Antiviral activity against Coxsackievirus B4 infected in african green monkey Vero cells assessed as reduction of virus-induced cytopathogenicity at 250 uM; type: functional, organism-based; in short: as §2
[22] = system: Sindbis virus; experiment: Antiviral activity against Sindbis virus infected in african green monkey Vero cells assessed as reduction of virus-induced cytopathogenicity at 250 uM; type: functional, organism-based; in short: as §2
[23] = system: HeLa; experiment: Cytotoxicity against human HeLa cells assessed as alteration of cell morphology up to 100 uM by microscopic analysis; type: cell-based; in short: as §1

CCOP(=O)(OCC)[C@H]1C[C@H](C(=O)Nc2ccc(C)cc2)ON1C (relative stereo)
Activity [1]: Non-toxic
Activity [2]: Non-toxic
inhibition [3]: inactive
inhibition [4]: inactive
Activity [5]: Non-toxic
inhibition [6]: inactive
inhibition [7]: inactive
inhibition [8]: inactive
inhibition [9]: inactive
inhibition [10]: inactive
inhibition [11]: inactive
inhibition [12]: inactive
inhibition [13]: inactive
inhibition [14]: inactive
inhibition [15]: inactive
inhibition [16]: inactive
inhibition [17]: inactive
Activity [18]: Non-toxic
inhibition [19]: inactive
inhibition [20]: inactive
inhibition [21]: inactive
inhibition [22]: inactive
Activity [23]: Non-toxic

CCOP(=O)(OCC)[C@H]1C[C@H](C(=O)Nc2cccc(C#N)c2)ON1C (racemic)
Activity [1]: Non-toxic
Activity [2]: Non-toxic
inhibition [3]: inactive
inhibition [4]: inactive
Activity [5]: Non-toxic
inhibition [6]: inactive
inhibition [7]: inactive
inhibition [8]: inactive
inhibition [9]: inactive
inhibition [10]: inactive
inhibition [11]: inactive
inhibition [12]: inactive
inhibition [13]: inactive
inhibition [14]: inactive
inhibition [15]: inactive
inhibition [16]: inactive
inhibition [17]: inactive
Activity [18]: Non-toxic
inhibition [19]: inactive
inhibition [20]: inactive
inhibition [21]: inactive
inhibition [22]: inactive
Activity [23]: Non-toxic

CCOP(=O)(OCC)[C@H]1C[C@H](C(=O)Nc2cc(OC)cc(OC)c2)ON1C (mixture of isomers)
Activity [1]: Non-toxic
Activity [2]: Non-toxic
inhibition [3]: inactive
inhibition [4]: inactive
Activity [5]: Non-toxic
inhibition [6]: inactive
inhibition [7]: inactive
inhibition [8]: inactive
inhibition [9]: inactive
inhibition [10]: inactive
inhibition [11]: inactive
inhibition [12]: inactive
inhibition [13]: inactive
inhibition [14]: inactive
inhibition [15]: inactive
inhibition [16]: inactive
inhibition [17]: inactive
Activity [18]: Non-toxic
inhibition [19]: inactive
inhibition [20]: inactive
inhibition [21]: inactive
inhibition [22]: inactive
Activity [23]: Non-toxic

CCOP(=O)(OCC)[C@@H]1C[C@H](C(=O)Nc2cc(OC)cc(OC)c2)ON1C (mixture of isomers)
Activity [1]: Non-toxic
Activity [2]: Non-toxic
inhibition [3]: inactive
inhibition [4]: inactive
Activity [5]: Non-toxic
inhibition [6]: inactive
inhibition [7]: inactive
inhibition [8]: inactive
inhibition [9]: inactive
inhibition [10]: inactive
inhibition [11]: inactive
inhibition [12]: inactive
inhibition [13]: inactive
inhibition [14]: inactive
inhibition [15]: inactive
inhibition [16]: inactive
inhibition [17]: inactive
Activity [18]: Non-toxic
inhibition [19]: inactive
inhibition [20]: inactive
inhibition [21]: inactive
inhibition [22]: inactive
Activity [23]: Non-toxic

CCOP(=O)(OCC)[C@@H]1C[C@@H](C(=O)Nc2ccccc2Cl)ON1C (racemic)
Activity [1]: Non-toxic
Activity [2]: Non-toxic
inhibition [3]: inactive
inhibition [4]: inactive
Activity [5]: Non-toxic
inhibition [6]: inactive
inhibition [7]: inactive
inhibition [8]: inactive
inhibition [9]: inactive
inhibition [10]: inactive
inhibition [11]: inactive
inhibition [12]: inactive
inhibition [13]: inactive
inhibition [14]: inactive
inhibition [15]: inactive
inhibition [16]: inactive
inhibition [17]: inactive
Activity [18]: Non-toxic
inhibition [19]: inactive
inhibition [20]: inactive
inhibition [21]: inactive
inhibition [22]: inactive
Activity [23]: Non-toxic

CCOP(=O)(OCC)[C@H]1C[C@H](C(=O)Nc2ccc(F)cc2F)ON1C (mixture of isomers)
Activity [1]: Non-toxic
Activity [2]: Non-toxic
inhibition [3]: inactive
inhibition [4]: inactive
Activity [5]: Non-toxic
inhibition [6]: inactive
inhibition [7]: inactive
inhibition [8]: inactive
inhibition [9]: inactive
inhibition [10]: inactive
inhibition [11]: inactive
inhibition [12]: inactive
inhibition [13]: inactive
inhibition [14]: inactive
inhibition [15]: inactive
inhibition [16]: inactive
inhibition [17]: inactive
Activity [18]: Non-toxic
inhibition [19]: inactive
inhibition [20]: inactive
inhibition [21]: inactive
inhibition [22]: inactive
Activity [23]: Non-toxic

CCOP(=O)(OCC)[C@@H]1C[C@H](C(=O)Nc2cccc(Br)c2)ON1C (mixture of isomers)
Activity [1]: Non-toxic
Activity [2]: Non-toxic
inhibition [3]: inactive
inhibition [4]: inactive
Activity [5]: Non-toxic
inhibition [6]: inactive
inhibition [7]: inactive
inhibition [8]: inactive
inhibition [9]: inactive
inhibition [10]: inactive
inhibition [11]: inactive
inhibition [12]: inactive
inhibition [13]: inactive
inhibition [14]: inactive
inhibition [15]: inactive
inhibition [16]: inactive
inhibition [17]: inactive
Activity [18]: Non-toxic
inhibition [19]: inactive
inhibition [20]: inactive
inhibition [21]: inactive
inhibition [22]: inactive
Activity [23]: Non-toxic

CCOP(=O)(OCC)[C@@H]1C[C@H](C(=O)Nc2ccc(OC)c(OC)c2)ON1C (mixture of isomers)
Activity [1]: Non-toxic
Activity [2]: Non-toxic
inhibition [3]: inactive
inhibition [4]: inactive
Activity [5]: Non-toxic
inhibition [6]: inactive
inhibition [7]: inactive
inhibition [8]: inactive
inhibition [9]: inactive
inhibition [10]: inactive
inhibition [11]: inactive
inhibition [12]: inactive
inhibition [13]: inactive
inhibition [14]: inactive
inhibition [15]: inactive
inhibition [16]: inactive
inhibition [17]: inactive
Activity [18]: Non-toxic
inhibition [19]: inactive
inhibition [20]: inactive
inhibition [21]: inactive
inhibition [22]: inactive
Activity [23]: Non-toxic
